TAAR1 ag – human TAAR1 agonism. Q96RJ0. actives 0.99% (n = 360,000). CHO RD-HGA16 TAAR1, Fluo-8 calcium fluorescence; vehicle wells 0%, saturating PEA agonist 100%. activation, % at 3 µM;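 active = activation above the mean activation of all test compounds in the run plus 3 SD, cut at about 38% in these data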
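System: CHO-derived RD-HGA16 cells with stable Gα16 and human TAAR1 / Times: 17-24 h plating, Fluo-8 75 min 37 °C, 30 min RT / Technique: calcium-sensitive Fluo-8 signal, excitation 470-495, emission 515-575 nm / Measure: % activation relative to PEA EC100 response / Benchmarks: DMSO and PEA EC100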
TAAR1 antagonist – human TAAR1 antagonism; inhibition, % at 3 µM; actives 1.5% (n = 360,000); Q96RJ0; CHO RD-HGA16 TAAR1, Fluo-8 calcium fluorescence, antagonist;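 active = inhibition above a per-plate cutoff, the mean inhibition of test compounds on that plate plus 3 SD, cut at about 49% in these data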;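 note: 0% = DMSO plus EC80 beta-PEA response and 100% = DMSO alone without agonist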
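System: CHO RD-HGA16 cells bearing hTAAR1. Reagent: EC80 β-phenethylamine stimulus. Schedule: seeding 17-24 h prior, 75-min 37 °C, 30-min RT dye loading. Signal: Fluo-8 intracellular calcium dye fluorescence, real-time kinetic reads. Read-out: % inhibition from peak post-agonist over basal fluorescence ratio. Benchmarks: vehicle wells and EC80 agonist wells. Replicates: n of 1.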
CHO parental Ca – counter-screen: ATP calcium response change in parental CHO cells. parental CHO-K1, ATP-induced calcium, Fluo-8 fluorescence. inhibition, % at 5.6 µM. actives 0.63% (n = 330,000);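 active = inhibition above that plate's mean sample inhibition plus 3 SD, cut at about 26% in these data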;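 note: 0% = ATP-challenged DMSO wells and 100% = DMSO wells without ATP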
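Material – parental CHO cells · Reagent – ATP stimulus · Compound – single nominal dose of 5.6 µM per compound · Detection – Fluo-8 fluorescence · Read-out basis – percent inhibition of calcium signal · Controls – ATP-challenged DMSO wells low, unchallenged DMSO wells high · Repeats – no replicates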
OX1R antag-1 – OX1R (human) antagonism; O43613; OX1R-expressing cells, FRET antagonist read-out; inhibition, % at 6.6 µM; actives 1.8% (n = 330,000); in the data active = inhibition mostly above about 38%, no sharp cut-off; inactive = mostly below about 40%;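 note: 0% = agonist challenge alone and 100% = reference antagonist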
Target sequence (O43613 whole entry, looked up): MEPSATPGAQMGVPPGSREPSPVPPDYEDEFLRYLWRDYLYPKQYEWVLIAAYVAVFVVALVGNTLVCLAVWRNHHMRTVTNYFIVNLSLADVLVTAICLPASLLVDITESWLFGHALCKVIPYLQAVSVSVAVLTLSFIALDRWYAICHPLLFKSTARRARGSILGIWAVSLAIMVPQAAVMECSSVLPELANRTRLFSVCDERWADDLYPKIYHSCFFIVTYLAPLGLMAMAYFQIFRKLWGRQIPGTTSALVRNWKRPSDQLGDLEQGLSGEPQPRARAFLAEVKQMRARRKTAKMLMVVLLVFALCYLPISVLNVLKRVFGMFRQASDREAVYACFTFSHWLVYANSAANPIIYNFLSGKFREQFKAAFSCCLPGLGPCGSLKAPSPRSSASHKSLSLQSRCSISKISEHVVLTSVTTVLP
OX1R antag-2 – blocks the human orexin 1 receptor; CHO/OX1R cells, Fluo-8 calcium fluorescence, orexin A; inhibition, % at 5 µM; actives 0.43% (n = 330,000); AID 434989;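 active = inhibition above its plate's threshold, mean inhibition of all tested compounds on the plate plus 3 SD, cut at about 37% in these data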;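 note: 0% = orexin A challenge wells and 100% = SB-334867-A antagonist wells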
GPR7 antag – blocks human GPR7 receptor signaling | P48145 | inhibition, % at 4.4 µM | GPR7-expressing cells, fluorescence antagonist assay | AID 1861 | actives 1.1% (n = 290,000); in the data active = inhibition above about 16%, passing the limit was not always enough;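 note: cells stimulated with the agonist NPW; 0% = agonist with vehicle and 100% = vehicle without agonist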
Numbers without * were called inactive; x = no result shown. This is a sample that favours compounds with a hit; in the whole collection about 4.5% have one here.

SMILES	TAAR1 ag	TAAR1 antagonist	CHO parental Ca	OX1R antag-1	OX1R antag-2	GPR7 antag
Cc1ccc(NC(=S)NCCN(C2CCCCC2)C2CCCC2)cc1	10	-15	-19	6	-34	31*
CCN1C(=O)C(CC(=O)Nc2ccccc2Cl)N(NC(=O)c2cccc(F)c2)C1=S (centres undefined)	5	-2	-6	75*	9	0
CC(=O)N1CCN(C2=NC(=O)/C(=C\c3cccs3)S2)CC1	4	9	-5	41*	1	0
COC(=O)N(C)C[C@H]1OCc2cn(nn2)CCCC(=O)N([C@H](C)CO)C[C@@H]1C	0	-14	x	x	x	x
CCN1CCN(CC(=O)Nc2ccc(Cl)c(Cl)c2)C(=O)C1=O	10	4	8	13	-4	3
CN(C)c1ncnc2sc(-c3ccccc3)cc12	1	-8	-16	64*	-23	-12
CC(=O)c1c(O)cc2c3c1OC(C)(C)C1CCC(C)(CC31)O2 (centres undefined)	8	52*	x	x	x	x
CCC(=O)NC(c1cccs1)c1cc(Cl)c2ccccc2c1O (centres undefined)	0	-1	-12	48*	29	x
O=C(COC(=O)Cc1ccc(S(=O)(=O)N2CCOCC2)s1)Nc1ccc(F)cc1F	4	11	-4	-3	-8	x
O=C(NCCCN1CCCC1=O)c1c(O)nc2ccccn2c1=O	2	-7	-2	-3	-2	-20
Nc1[nH]c(C(=O)c2ccccc2)c(-c2ccc3ccccc3c2)c1C(=O)NCc1cccc2ccccc12	1	-16	x	x	x	x
O=C(Nc1ccc(NC(=O)c2ccc(Cl)cc2Cl)cc1)c1cccs1	7	-5	-3	10	-15	-7
Nc1ccc2cc3[nH]c4cc(N)ccc4c3nc2c1	78*	63*	x	x	x	x
C#CCOc1c(/C=C\c2nc(O)c([N+](=O)[O-])c(=O)[nH]2)cc(Br)cc1OC	1	-18	2	53*	1	-12
COc1ccc(N2C(=O)C(Cl)=C(Nc3ccccc3O)C2=O)cc1	11	49*	-1	30	-14	3
O=C(CN1C(=O)c2cccc3cccc(c23)C1=O)N1CCCCCC1	3	-10	-11	56*	6	-2
Cc1ccc2c(c1)-c1c(cnn1CC(=O)N(Cc1ccco1)C1CCCCC1)CO2	-1	8	-12	52*	-13	-4
COc1ccc(Cn2c(SCc3ccc(C)cc3)nc3cc(OC)c(OC)cc3c2=N)cc1Cl	41*	1	-8	10	-7	-8
COc1cc(NC(=O)c2nccn2C)cc(C(=O)Nc2cccc(C(F)(F)F)c2)c1	2	-5	-1	19	6	x
COc1ccc(CNCCC(c2ccc(OC(C)C)cc2)C(C)C)cc1OC (centres undefined)	24	13	-14	-1	-34	19
Cc1c(C(=O)N/N=C/c2ccccc2)sc(=S)n1C	2	-10	-9	92*	29	1
O=C(NCc1ccc(C(F)(F)F)cc1)c1ccc2c(c1)S(=O)(=O)c1ccccc1C2=O	13	0	-1	20	-18	x
c1ccc2c(c1)ccn2CCCN1CCCCC1	1	4	x	x	x	x
O=C1c2ccccc2C(=O)c2c1cccc2N(CCO)CCO	3	-13	-10	59*	-18	-14
CC(=O)Oc1ccc2oc(/C=C/N(C)C)c([N+](=O)[O-])c2c1	9	-10	-3	50*	4	6
SMILES	TAAR1 ag	TAAR1 antagonist	CHO parental Ca	OX1R antag-1	OX1R antag-2	GPR7 antag
O=C(N/N=C/c1cccc([N+](=O)[O-])c1)c1cc[n+](CCO)cc1	0	-8	1	69*	-4	-5
CCC(=O)N1CCC1(C)C(=O)NS(=O)(=O)c1cccc(C#N)c1 (centres undefined)	1	5	x	x	x	x
CN(C(=O)COC(=O)c1ccccc1NCCO)C1CCS(=O)(=O)C1 (centres undefined)	0	0	-3	3	0	x
CCOC(=O)C1Nc2ccc(C(F)(F)F)cc2C2c3ccccc3CC12 (centres undefined)	8	-1	-4	12	-13	x
O=S(=O)(c1ccc(C2CCCCC2)cc1)N1CCCC1	7	11	52*	12	-8	-10
Cc1cccn2c(CNC3CCCc4ccccc43)c(C(=O)N3CCOCC3)nc12 (centres undefined)	7	-10	-16	21	-22	-4
O=C(Nc1ccccc1O)C(c1ccccc1)c1ccccc1	5	35	67*	14	23	19
CC(/C=N/Nc1nc2ccccc2[nH]1)=C\c1ccccc1	40*	38	-9	30	1	-15
CCOC(=O)C1CCN(C(=O)COC(=O)CSc2ccccc2C)CC1	1	-6	-4	2	0	x
CCCOC(=O)c1ccc(Oc2c(-c3ccc(O)cc3O)n[nH]c2C)cc1	15	16	50*	2	4	-12
CCCCCOc1ccc(/C(C)=N/NC2=NCCN2)cc1	18	-11	-5	11	-10	-4
CCOc1cc(/C=N/NC(=O)c2cccc([N+](=O)[O-])c2)ccc1OS(=O)(=O)c1ccccc1	2	52*	-6	17	0	-6
O=C(Nc1cccc(C(F)(F)F)c1)c1ccc2sc([C@H]3C[C@H](O)[C@@H](CO)O3)nc2c1	6	6	x	x	x	x
CC1CCc2nc3sc4c(c3c(N)c2C1)CCCC4 (centres undefined)	3	-16	-13	21	-12	3
CCOC(=O)[C@]12CCCC=C1N(Cc1ccc(Cl)cc1Cl)C(=O)[C@H](CC(=O)NCc1cccc3ccccc13)C2	-1	-3	x	x	x	x
O=C(CSc1nc(=O)n(CCCN2CCOCC2)c2c1CCCC2)Nc1ccc(Cl)cc1	0	-23	-38	19	-35	x
Cc1ccn2c(-c3csc(NCc4ccccc4)n3)c(C)nc2c1	8	39	28	59	43*	-10
Cn1c(N)c(C(=O)CSc2nc(C3CC3)n(-c3ccccc3)n2)c(=O)[nH]c1=O	19	-7	-9	10	-13	x
O=c1cc(-c2ccccc2Cl)oc2c(NS(=O)(=O)c3cccs3)ccc(O)c12	1	40	-11	73*	16	x
Cc1ccc(C(=O)Nc2ccc3c(c2)C(=O)N(CC2CCCO2)C3=O)cc1 (centres undefined)	3	-12	-10	10	9	-3
Clc1ccc(-c2ccc(C=Nc3ccc(N4CCOCC4)cc3)o2)c(Cl)c1	30	-25	-13	20	-9	-4
c1cc2c(cc1C1CCCCC1)c1c3n2CCCNC3CCC1 (centres undefined)	43*	35	14	3	22	18
Cc1nc(CCNC(=O)C2CCC(=O)N(Cc3cccc(F)c3)C2)sc1C (centres undefined)	1	-16	-14	1	-17	-12
